Results as given in article PMC2881163 (The journal of physical chemistry. B, 2010).

Tests used:
mice = conditions: cited from earlier work
[1] = Dynamic light scattering of aqueous solutions; type: physicochemical; conditions: 25 °C; for z-average diameter of micelles: DLS cumulant analysis, water, concentrations above the CMC, mean ± SD
Outline: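 He-Ne laser (632.8 nm) with backscatter detection at 173°, 25 °C, using water viscosity 0.8937 cP and refractive index 1.333. Samples diluted from stock in Milli-Q water and filtered (0.02 μm). Solvent scattering was subtracted and plotted against concentration, with the inflection taken as the CMC. Triton X-100 served as positive control and a non-amphiphilic peptide as negative control. Triplicate samples were each read three times. Z-average came from a single-exponential cumulant fit and size distribution from a multi-exponential fit.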

[2] = Surface tension, Du Nouy ring tensiometer; type: physicochemical; conditions: aqueous solution, 25 °C; for surface tension: at 10 mM, triplicate solutions
Outline: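 Test compound solutions were equilibrated to 25 °C. The ring was immersed 5 mm below the surface, then retracted automatically at 5 mm/min. Between measurements the ring was rinsed with water and ethanol and flamed. Solutions were prepared in triplicate.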

[3] = low, clinically relevant concentrations; cited from earlier work
[4] = cited from earlier work
[5] = Stability of CMS in solution; type: physicochemical; conditions: 0.9% saline, 25 °C, over 120 hr

Colistin
LD50 (mice): 217.7 mg/kg | z-average diameter of micelles [1]: 2.07 ± 0.3 nm | interfacial tension after the CMC [2]: approximately 40 dynes/cm | surface tension [2]: 35–40 mN/m

Triton X-100
z-average diameter of micelles [1]: 8.17 ± 0.59 nm

colistin methanesulfonate [CMS]
conversion of CMS to colistin in plasma and urine in vivo [3]: rapid | LD50 (mice): 5.43 mg/kg | conversion of CMS to colistin in buffer solutions in vitro ([4]; <100 μg/mL at 37 °C): rapid | stability of concentrated CMS solutions with respect to formation of colistin ([4]; >70 mg/mL, relevant to commercial pharmaceutical formulations): stable for extended periods | conversion of CMS to colistin, initial concentration 0.052 mM ([5]; n = 3, HPLC of colistin formed): Rapid conversion | conversion of CMS to colistin, initial concentration 0.52 mM ([5]; n = 3, HPLC of colistin formed): Less rapid conversion | degradation of CMS, initial concentration 5.2 mM ([5]; n = 3, well above the CMC): negligible | degradation of CMS, initial concentration 52 mM ([5]; n = 3, well above the CMC): negligible | z-average diameter of micelles [1]: ~1.98 ± 0.36 nm | surface tension [2]: 35–40 mN/m

polymyxin B nonapeptide hydrochloride [PMBN]
light scattering above that of water ([1]; DLS, up to 20 mM, no reliable size data could be obtained): negligible
